Drawing on ChEMBL document CHEMBL1122001, “Darmstoff analogues. 2. Ring and side-chain effects on smooth-muscle contraction” (1982), this text covers Activity, Potency and Concentration for ten compounds.

Type in all cases: functional
The species named for assay [1] is Cavia porcellus. Nature of the assay: Compound was tested for its ability to cause contraction of guinea pig ileum; Inactive.
The species named for assay [2] is Cavia porcellus. The assay is described as follows: Potency for guinea pig ileum contraction relative to acetylcholine. In short, it runs like this:
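Ileal strip held in an oxygenated (95% O2/5% CO2) buffer bath under 1-g tension, with contraction magnitude recorded on a dynograph. An acetylcholine control response curve was run first, then a test compound curve after tissue recovery. The value is the ratio of the doses giving 50% of maximal response.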

The species named for assay [3] is Cavia porcellus. Nature of the assay: Compound was tested for its ability to cause contraction of guinea pig ileum; Active.
Assay [4] is filed under the species Cavia porcellus. Nature of the assay: Concentration required for half-maximal contraction of guinea pig ileum.

Structures are written as SMILES. Calls of active or inactive are those of the source. The rule behind the calls is not given here.

As to `CCCCCCCCCCCCCCCC1OC(COP(=O)(O)O)CS1` (stereo not drawn), the result in the assay listed under Cavia porcellus [1] was inactive. On the same count and under the same terms, for `CCCCCCCC/C=C/CCCCCCCC1CCC(COP(=O)(O)O)C1` (cis isomer) the value was “inactive”; for `CCCCCCCCCCCCCCCC1CCC(COP(=O)(O)O)C1` (stereo not drawn), “inactive”; for `CCCCCCCC/C=C/CCCCCCCC1OC(COP(=O)(O)O)CS1` (cis isomer), “inactive”. The same measure, in the same setting: to `CCCCCCCCCCCCCCCC1OCC(COP(=O)(O)O)O1` (stereo not drawn) belongs “inactive”.

Regarding `CCCCCCCCCCCCCCCC1COC(COP(=O)(O)O)CO1` (stereo not drawn), in the assay listed under Cavia porcellus [1], the outcome was inactive. Same read-out and setting: to `CCCCCCCC/C=C/CCCCCCCC1CCC(COP(=O)(O)O)O1` (stereo not drawn) belongs “inactive”. As to `CCCCCCCC/C=C/CCCCCCCC1COC(COP(=O)([O-])O)CO1.[Na+]` (stereo not drawn), the Potency in the assay listed under Cavia porcellus [2] was determined as 0.05%. Besides, in the assay listed under Cavia porcellus [3], the outcome was Active. In the assay filed under Cavia porcellus [4], the Concentration turned out to be 16 µM.

As to `CCCCCCCCCCCCCCCC1CCC(COP(=O)(O)O)O1` (stereo not drawn), in the assay filed under Cavia porcellus [1], the result was inactive. On to `CCCCCCCC/C=C/CCCCCCCC1OCC(COP(=O)([O-])O)O1.[Na+]` (cis isomer), for which the Potency in the assay listed under Cavia porcellus [2] was found to be 0.4%. In addition, the result in the assay listed under Cavia porcellus [3] was Active.
